Compound activity from PubChem BioAssay.
PglD inh = blocks C. jejuni PglD acetyltransferase activity; purified PglD enzyme, DTNB colorimetric CoA detection; 360,000 compounds, 0.098% hits; inhibition, % at 12.5 µM; in the data active means inhibition above about 16%, passing the limit was not always enough; inconclusive means no clear call, values can overlap the other calls
DENV2 CPE = protects cells from dengue virus 2 cytopathic effect; DENV2-infected cells, cytopathic effect rescue, plate reader; CPE inhibition, % at 9.99 µM; 350,000 compounds, 1.7% hits; in the data active means CPE inhibition above about 20%, passing the limit was not always enough; inconclusive means no clear call, values can overlap the other calls; tested in BHK-21 cells;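 further: 0% = median of neutral control wells and 100% = median of positive control wells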
rRNA inh HTS = inhibits bacterial ribosomal RNA function over humanized ribosomes | E. coli WT GFP vs humanized-ribosome RFP mutants, fluorescence, 24 h; stronger effect = lower value; DMSO median 0, no signal -100 | GFP signal change (wild-type ribosome), % (no concentration beside the values) | 350,000 compounds, 1.6% hits;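 active means significant combined selectivity score with lowered wild-type GFP, culture density cut under 30%, mutant RFP and density less affected; inactive means any of these conditions unmet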
PGC1a acetyl inh = lowers PGC1a acetylation signal in U2OS cells; AlphaScreen anti-acetyl-lysine; with virally co-expressed GCN5 acetyltransferase; inhibition, % at 15.6 µM; 350,000 compounds, 0.17% hits;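 active means every replicate shows inhibition of at least 40%; inconclusive means mean inhibition at least 40% but some replicate below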;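 further: 0% = neutral control wells and 100% = positive control wells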
FN deposition inh = fibronectin deposition inhibition | AH1F fibroblasts, Alexa488-fibronectin deposition fluorescence, overnight | inhibition, % at 12.6 µM | 350,000 compounds, 0.086% hits;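 active means mean inhibition across replicates of 30% or more, regardless of how many single replicates reach that level; inconclusive means mean under 30% yet at least half of replicates reach 30%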;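 further: positive control wells lacked labelled fibronectin entirely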
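Assay system: AH1F fibroblast monolayer, labelled fibronectin deposition. Amount: 10000 cells per well. Also added: labelled fibronectin 24 nM. Compound: single-point pinned compound. Incubation: cell attachment 1 h, compound and FN exposure overnight. Detection: fluorescence after three HBSS washes, excitation 485 nm, emission 525 nm. Read-out: inhibition of fibronectin deposition signal.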
Env fusion inh = inhibitors of HIV Env-mediated cell fusion. HeLa-JRFL Env/CEM21 cell fusion, luciferase. inhibition, % at 12.3 µM. 360,000 compounds, 1.1% hits;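 active means mean replicate inhibition score of at least 50 and every replicate individually at or above 50; inconclusive means only one of the two criteria met; inactive means mean below 50 and not all replicates reaching 50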;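 further: 0% = plate neutral controls and 100% = maraviroc near 300 nM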
Active calls of the source: *; ? = inconclusive; nt = no result given; [ ] = dose if it differs, or a comment. Most compounds without a hit are left out; they make up all but 3.5% or so of the library.

SMILES | PglD inh | DENV2 CPE | rRNA inh HTS | PGC1a acetyl inh | FN deposition inh | Env fusion inh
Cc1cc(C(=O)Nc2ccc3c(c2)C(=O)N(C)[C@H]2CC[C@H](CC(=O)O)O[C@@H]2CO3)no1 | -1 | -4 | 5 | -4 | 0 | ?
C[C@@H]1CN([C@@H](C)CO)C(=O)c2cc(NS(=O)(=O)c3ccccc3)ccc2O[C@@H](C)CCCCO[C@@H]1CN(C)C(=O)CCC(F)(F)F | -3 | 1 | -2 | -6 | nt | -18[16.7 µM]
CCOC(=O)C1=C[C@@H](CC)N(S(=O)(=O)c2ccc([N+](=O)[O-])cc2)[C@H]1c1ccccc1 | 0 | 42* | -6 | -7 | nt | -15
C[C@@H]1CCCCO[C@@H](CN(C)Cc2ccc(C(=O)O)cc2)[C@@H](C)CN([C@H](C)CO)C(=O)c2cc(NC(=O)c3ccncc3)ccc2O1 | 0 | 15 | 3 | -4 | nt | 3[16.7 µM]
Cc1cc(C)cc(NC(=S)N2CCN(c3ccccn3)CC2)c1 | -3 | 0 | -22* | -3 | 4 | 7
Cc1ccc(C(=O)O/N=C(\N)c2ccccn2)c(Cl)c1 | -20 | -1 | -8 | nt | 0 | 85*
C[C@@H]1CCCCO[C@H](CN(C)C(=O)Nc2ccccc2)[C@@H](C)CN([C@@H](C)CO)C(=O)c2cc(NS(C)(=O)=O)ccc2O1 | -2 | ? | -2 | -3 | -1 | -9[16.7 µM]
O=C(NCC[C@H]1CC[C@@H](NS(=O)(=O)c2cccc(F)c2)[C@@H](CO)O1)C1CCCCC1 | 1 | -3 | -2 | 2 | -2 | 9[16.7 µM]
CC(C)(C)c1ccc(NC(=S)NCCc2ccccn2)cc1 | nt | 6 | -41* | 1 | 16 | -3
COC(OC)c1ccc(C#N)c(SCc2ccc(C)cc2)n1 | nt | 0 | -29* | nt | 6 | -5
CCCNC(=O)C[C@@H]1CC[C@H]2[C@@H](COc3ccc(NC(=O)c4ccc(Cl)cc4)cc3C(=O)N2C)O1 | -3 | -5 | -3 | 16 | -13 | 14[16.7 µM]
CC1=C(C(=O)N(C)C)CC(CC(=O)NCc2cccc3ccccc23)C(=O)N1CCC1=CCCCC1 (stereo not drawn) | -2 | -4 | -27* | -15 | -1 | -1
CN(C)S(=O)(=O)c1ccc(C(=O)OCC(=O)Nc2sc3c(c2C#N)CCCCC3)cc1 | nt | 13 | 2 | nt | 0 | -11
CCc1nc(N2CCCCC2C)c2oc3ccccc3c2n1 (stereo not drawn) | -1 | nt | nt | -6 | -3 | 75*
c1ccc(CSc2nnc(-c3ccco3)o2)cc1 | -7 | 4 | 6 | -7 | 1 | -16
C[C@@H]1CCCCO[C@@H](CN(C)C(=O)c2ccncc2)[C@@H](C)CN([C@H](C)CO)C(=O)c2cc(NC(=O)CCCCCC(=O)Nc3ccccc3N)ccc2O1 | -2 | -12 | -1 | 99* | -4 | -1[16.7 µM]
Cc1cccc(C)c1NC(=O)CN(C)C(C)C(=O)Nc1ccccc1-c1ccccc1 (stereo not drawn) | -1 | 6 | -25* | nt | -15 | 29
COc1ccc(S(=O)(=O)N(C)C[C@H]2Oc3ccc(NC(=O)Nc4ccc5c(c4)OCO5)cc3CC(=O)N([C@@H](C)CO)C[C@@H]2C)cc1 | 2 | 97* | -1 | 6 | -7 | 13
C[C@@H]1CCCCO[C@H](CN(C)C(=O)c2ccccc2)[C@@H](C)CN([C@@H](C)CO)C(=O)c2cc(NC(=O)Nc3ccc4c(c3)OCO4)ccc2O1 | 4 | 22* | -40 | -12 | nt | 8[16.7 µM]
CCOC(=O)c1c(C)nc(C(Cl)(Cl)Cl)nc1N | 3 | nt | -37* | 3 | 8 | 10
CCCN(C)C[C@H]1OCCCC[C@@H](C)Oc2ccc(NS(=O)(=O)c3ccc(F)cc3)cc2C(=O)N([C@@H](C)CO)C[C@H]1C | 3 | 17 | 1 | 9 | -4 | -18[16.7 µM]
CCOc1ccc(/C=N/NC(=O)c2ccc(F)cc2)cc1CN1CC2CC(C1)c1cccc(=O)n1C2 (stereo not drawn) | 4 | 20* | -9 | 1 | nt | nt
COc1ccc2c3c([nH]c2c1)[C@H](CO)N(Cc1cccc(F)c1)CC31CN(Cc2ccccn2)C1 | nt | 23* | -4 | nt | nt | nt
Cc1noc(C)c1NC(=O)N(C)C[C@@H]1OCCCC[C@@H](C)Oc2ccc(NC(=O)c3ccncc3)cc2C(=O)N([C@H](C)CO)C[C@@H]1C | -2 | -9 | 2 | 8 | nt | -15[16.7 µM]
C[C@@H]1CCCCO[C@@H](CN(C)Cc2ccc3c(c2)OCO3)[C@@H](C)CN([C@H](C)CO)C(=O)c2cc(NC(=O)Cc3ccccc3)ccc2O1 | 4 | -6 | 2 | -4 | nt | 3[16.7 µM]
CN1[C@H](C(=O)NCCc2ccccc2)[C@@H](CO)[C@@H]2Cn3c(ccc(-c4ccccc4)c3=O)[C@@H]21 | -2 | -23 | -2 | nt | nt | nt
